Data from the EternaBench riboswitch data.

System: MS2 coat protein
Assay: apparent Kd, MS2 coat protein; higher = weaker binding; RNA-MaP array; FMN 200 µM where present
Outline: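 Designs were transcribed by stalled E. coli RNA polymerase on Illumina sequencing-chip clusters. They were titrated with SNAP-549-labelled MS2 coat protein from 0.7 or 1.5 nM, doubling to 3 µM, without and then with constant ligand. Buffer: 100 mM Tris-HCl pH 7.5, 80 mM KCl, 4 mM MgCl2, BSA, DTT, yeast tRNA, Tween-20. Green signal was normalised to red-channel RNA signal and control-cluster median Fmax. Apparent Kd is the median of filtered per-cluster binding-curve fits.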

[1] = designed as: OFF switch for flavin mononucleotide, no ligand
[2] = ligand present: flavin mononucleotide, designed as: OFF switch for flavin mononucleotide
[3] = designed as: ON switch for flavin mononucleotide, no ligand
[4] = ligand present: flavin mononucleotide, designed as: ON switch for flavin mononucleotide

Sequence	apparent Kd [1] [nM]	apparent Kd [2] [nM]	apparent Kd [3] [nM]	apparent Kd [4] [nM]
AAAAAGUGAGGAUAUGCACUGUCCUGUAGACGCGAGCAGUUGUAGAAGGCACAUGAGGAUCACCCAUGUUUAAA	25.1	22.5	–	–
GACUGACAUGAGGAUCACCCAUGUAUUCAAACAUGAGGAUAUAUAACACAUCAUCGACGGAUAGAAGGCAUAGAUA	–	–	128	124
GAGCGAGGGACAGGAUAUGCGGCGAAACUCGCCGCAGAAGGGUCGACAUGAGGAUCACCCAUGUCCUUACGCUCCAAGUAGAGG	–	–	97	488
GUGCCUUGGGAGAAGGCCGUAUGCAAAGCAUACGGAGGAUAUUCAUACCGGAAACGGACAUGAGGAUCACCCAUGUGGCACAAA	–	–	1360	46.1
CGAAGUCCGUAGAAGGGUGACAUGAGGAUCACCCAUGUGCGAGCGGAGAGAGUCAGCGGCUCGCCACAGGAUAUACGGAGCACG	–	–	103	29.1
AGAUCACAUGAGGAUCACCCAUGUGAGGAUAUAGAUUCAAGAGCUUCGGCUCUAAAGUCUAGAAGGCGCUAUGA	25.1	25.6	–	–
UGCGCUGAGGGAGGAUAUGACAUGAGGAUCACCCAUGUGAUAGGUUUCUUGUCAGAAGGCCCGCAUGUACCAAAUUAGGUUUGU	94	126	–	–
AAGUAGAUCCGAGGAUAUACAAUCCGGAAACGGUACAUGAGGAUCACCCAUGUAGAAGGCGGAUCUACAGGUACUAAAGUACCU	5.58	7.98	–	–
AUCAGCUCGUCAGGAUAUACGUCACUGCGUCAGCAGUGUGGUAAGAUCACAUGAGGAUCACCCAUGUAGAAGGGACGAGCUGAC	14.2	306	–	–
AUGCAGGGCGAGAAGGAGCGACAUGAGGAUCACCCAUGUAUCUUCAACUCGCUAGGAUAUCGGGUUGUAUUGAAAAUUAUUGAA	4.86	5.5	–	–
CCCAGUUAGGAAGGAUAUUGUACAUGAGGAUCACCCAUGUAAUAAAUGAGGAUCACGGAUGUAUACAAGAAGGUCCGGAUAGGC	70.4	140	–	–
AACAGUACAGGAUAUACAUGAGGAUCACCCAUGUGAGAAUUAAGUGGCGUACCACAUAGUAGAAGGGUACUGGA	71	156	–	–
UCAUACGGUGAGGAUAUCUCCACUAAAGUGUGUAGAGAAGGCGCUACAUGAGGAUCACCCAUGUUUAUGGGCAG	376	117	–	–
GUCUCGAUGUAAGGAUAUGCAGUGGAUAACACUGCAGAAGGUACAUGAGGAUCACCCAUGUAUAUGAAAGAUAAUAAACGAGAC	14.4	19.8	–	–
UGAUCGAGAGAUCUUAGAUUCUGGUAGGAUAUGCAACAGUUGCGCUUUACAUGAGGAUCACCCAUGUAGAAGGACUAGAGUCUA	5.86	6.1	–	–
CGAGAGGCAGGAUAUAGUAUUUGCGACAUGAGGAUCACCCAUGUAUAUACAGUCGCUCCGUUAGAAGGGCCAUUUC	22.8	33.2	–	–
GGACGUCCCAUUAACAUGAGGAUCACCCAUGUCAAAAGACAUGAGGAUAUGGUACCUAAUUGGUACCAGAAGGCAUGGACGUCC	–	–	1210	106
UGCUGUGUCAGAGGAUAUACUACUAUAAUCCAUUGCAAAUAGCGAUGGACAUGAGGAUCACCCAUGUAGAAGGCUGUCACAGCA	46.6	178	–	–
UGAUCUUACAUGAGGAUCACCCAUGUAGGCCAGUAACUAACCAGAAGGCACGUAGAGUACAACAGUGAGGAUAUGGAUGACAUA	–	–	9.29	5.95
AUUGUAGUUGUGAGGAUAUCGUUGAUUUUUUGAAACGAGAAGGCACAUGAGGAUCACCCAUGUUAGUUGUUGGU	84	212	–	–
UUAAUUUGAGGAUAUACAUUUAACCACAUGAGGAUCACCCAUGUAAUAUCAUGUAUUUGUGUAGAAGGCAGAAUGC	18.8	17.5	–	–
GCACUGGAUGUAGGAUAUCAGGACGAUAAGUCCUGAGAAGGACAUGAGGAUCACCCAUGUACACAAAACCAGUGCUAUAAUAUA	13.7	18.8	–	–
UGUAACCAAGGAUAUACAUGAGGAUCACCCAUGUAAUGUAGUAUAGUGUGUGUGAGGUGUAGAAGGAGGGAUGU	76.3	73.6	–	–
AAUGGCUGGUGAACUUGGUCACAUGAGGAUCACCCAUGUUAUGAGGAUAUCGCUGCACAUUGACGUGAGAAGGCAUAGCAAGCC	132	453	–	–

Sequence	apparent Kd [1] [nM]	apparent Kd [2] [nM]	apparent Kd [3] [nM]	apparent Kd [4] [nM]
AUCGACAGUGUCAGGAUAUCUCACCCGAGUGGGCGAGAGAAGGGACAUGAGGAUCACCCAUGUGCGUUCUCUAA	27.5	174	–	–
UUCAACGAUGAAGGAUAUCUAUGUCCAACAUGAGGAUCACCCAUGUUGAGGAUUACCUAUGUGUAGGAGAAGGUCAAUUUGACU	–	–	7.01	6.51
CCAAGCUGUGUGAGGAUAUGCUGAACCUUGGUUCAGCAGAAGGCACAUGAGGAUCACCCAUGUGAAGAGCUUGG	17.3	69.3	–	–
UCAUUUUACACAGGAUAUAUUCAUAUACAGUUGUUUGGCUCUUACAUGUUAGUAGAAGGGUGCAACAUGAGGAUCACCCAUGUA	–	–	279	274
AGAUGUGAACAUGAGGAUCACCCAUGUGACUAGGUUUAUUUCAGAAGGCAUUAAUAGAGAUUAUAUGAGGAUAUGAAGUUUUAA	–	–	11.8	7.11
GUCUUCCUAGGAUAUACAUGAGGAUCACCCAUGUACAGUUUCGUCUAAGGAUACUCGCGUAGAAGGAGGUGGAU	21.9	42.7	–	–
UUUUAACAUGAGGAUCACCCAUGUGAGGAUAUCGAAAUUUAUAUUAAUAUUUAUAAAACGAGAAGGCACAUUUU	104	82.8	–	–
GUGUAGAUAGGAUAUGCUUUGAGCUUAUGAGAGUAUGCUCGACAUGAGGAUCACCCAUGUAGAAGGGUUUACAC	–	52.5	–	–
GUGCGGUAGGAGAAGGACGGAGGGUUCUUUUCAUACAUGAGGAUCACCCAUGUAGGAUAUCCUACCUCACGCGGCCUACUACAG	8.11	11.4	–	–
GGAUAGGACAGAGGAUAUGCCGAUAGGAUCUACUAUCGAAGAAUCCUCACAUGAGGAUCACCCAUGUAGAAGGCUGUCCUAUCG	23.8	131	–	–
GCAGGUUAAGUAAGGAUAUACCUCUGGAAACAGAGGUAGAAGGUACAUGAGGAUCACCCAUGUUUCUCUUCUGC	17.3	45.7	–	–
UCCUUCUGUUGAGGAUAUGUAAGACAGCGGCUGCUAUGGCGACACGCUGAUACAGAAGGCAACAUGAGGAUCACCCAUGUUCAA	19.2	145	–	–
AAAUAGAUACAUGAGGAUCACCCAUGUUAAUAGGUGUUUGUCAGAAGGCAUUAUGAGAGAAUUAAUGAGGAUAUGAAAUAUGAU	–	–	39.3	22.8
AAACACAAACAUGAGGAUCACCCAUGUUAUGAAGAUACUGGGAGAAGGGCGAUUGCAAAGCAAUCGCAGGAUAUUCGUAUUGUG	–	–	50.4	14.5
UAUGGUUAAGUCAGGAUAUACGUGCAGUUAUCUGAGUAGAAGGGACAUGAGGAUCACCCAUGUAUGGUAGUGUU	75.3	86.4	–	–
CAGUUAAAAGUGAGGUCUUCGACAUGAGGAUCACCCAUGUACGAGGAUAUGUAAUAUACGGUAUAGCAGAAGGCGUAUGGGUGU	20.9	46.9	–	–
GGUGAAUGAACAUGAGGAUCACCCAUGUACAGGAAACUGAAUGAGGAUAUCCAUAGCAAAGCUAUGGAGAAGGUAUGGGUCACC	–	–	40.5	44.9
AAAAGUAGAGGAUAUACAUGAGGAUCACCCAUGUAGAAAGGAAGUGUAUAUAUGGCAUGUAGAAGGCUACAUGA	32.1	34.4	–	–
GGUUGGCGAGGAUAUACAUGAGGAUCACCCAUGUGGUCCUGCGGUGGUGUCGCCCUUUGUAGAAGGCGCGGGUC	59.1	56.6	–	–
UUUUGGUCAGGAUAUUGUUAGUUUAGUUGUUUGUAUUAGUUCGAGAAGGGACAUGAGGAUCACCCAUGUGAUUU	99.2	102	–	–
UCGUACAUUCGAGGAUAUCGGUGAUAAAUAAUACGAGAAGGCGAUUGUGGGCAUAACGCCUUAGACAUGAGGAUCACCCAUGUA	–	–	75.6	51.5
CGCUAAGAUGGGUCUAAUGGAGCAUAGGAUAUGCUUGUACAUGAGGAUCACCCAUGUAAUAUUGUGCAGAAGGGUGCAUUUGCG	–	–	127	61.7
GCGUCAGGAGGAUAUACAUGAGGAUCACCCAUGUAACACGGGAUCGUCGUUUAGUAGAGUAGAAGGCCUAUUGU	64.1	106	–	–
AUAGCACAUGAGGAUCACCCAUGUGAGGAUAUUAGACCAUGGCUCUCAAAGACCAUGCUGAGAAGGCACUCGGG	35.5	82.5	–	–
